Experimental data from PubChem BioAssay AID488897 (Broad Institute, 2010).
Inconclusive results are not listed. The source made the active and inactive calls.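 Rule for the calls: active = fitted half-maximal concentration for caspase signal rise at or below the highest valid tested dose; inconclusive = flat fit at 30 to 70% of control, or poor fit; inactive = the rest.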

Tested on: not listed separately
Assay: caspase activation in A1/tBid-expressing MEFs, dose response, A1 inhibitor project, cell-based, tBid as inducer, caspase 3/7 luminescence, dry powder (AID 488897)
Settings: MEF A1-2A-tBid cells, caspase 3/7 luminescence, 3 h; at 150 µM (top of the series)
How it was run: (§1)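 Material: tBid-primed A1-2A-tBid mouse embryonic fibroblasts / Input: 2500 cells/well / Signal: luminescence, Caspase-Glo 3/7 DEVD-luciferin reagent diluted 1:1 in 50 mM HEPES / Read-out: caspase activation from luminescence increase / Buffer or medium: TSA added at seeding / Doses: pinned compound in dose-response series / Times: 3 h compound at 37 °C, 1 h reagent at RT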

| SMILES | caspase activation |
| --- | --- |
| COc1cc(/C=C(/C#N)c2nc3ccccc3[nH]2)ccc1OCC(=O)Nc1ccccc1C(C)C | 1.39% (inactive) |
| C=C1[C@@H](C)[C@H]2[C@H](Cc3ccccc3)NC(=O)[C@]23[C@H](OC(C)=O)/C=C/[C@](C)(O)C(=O)[C@@H](C)C/C=C/[C@H]3[C@@H]1O | 0.731% (inactive) |

Tested on: MEF A1-2A-tBid cells, caspase 3/7 luminescence, 3 h
Assay: as above
Settings: not given
How it was run: as §1

| SMILES | AC50 |
| --- | --- |
| Cc1cccc(NC(=O)/C(C#N)=C/c2cn(CC(=O)NCc3ccco3)c3ccccc23)c1 | 7.59 µM |
| C=C1[C@@H](C)[C@H]2[C@H](Cc3ccccc3)NC(=O)[C@]23OC(=O)/C=C\[C@H](O)CCC[C@@H](C)C/C=C/[C@H]3[C@@H]1O | 12.7 µM |
| CC(=O)N[C@H]1[C@H](O[C@H]2CC[C@@]3(C)C(CC[C@]4(C)C3CC=C3[C@@H]5CC(C)(C)CC[C@]5(C(=O)OC5OCC(O)C(O)C5O)C(O)C[C@]34C)C2(C)C)O[C@H](COC2OCC(O)C(OC3OCC(O)C(O)C3O)C2O)[C@@H](O[C@@H]2O[C@@H](C)[C@H](O)[C@@H](O)[C@H]2O[C@@H]2O[C@@H](C)[C@H](O)[C@@H](O)[C@H]2O)[C@@H]1O (stereo partly drawn) | 12.2 µM |
| CC(C)(C)n1nc(-c2ccc(Cl)cc2)c2c(N)ncnc21 | > 150 µM (inactive) |
| O=C(CCl)N=c1sccn1Cc1ccccc1Cl | 1.93 µM |
| Cc1ccc(Sc2c([N+](=O)[O-])c(=O)n(C)c3ccccc23)cc1 | 18.1 µM |
| Cc1cc(C(=O)CCl)c(C)n1CCc1ccc(Cl)cc1 | 8.01 µM |
| Nc1nc(F)nc2c1ncn2[C@@H]1O[C@H](CO)[C@@H](O)[C@H]1O | 2.35 µM |
| COc1ccc(N(C(=O)CCl)C(C(=O)NCCc2ccccc2)c2cccs2)cc1Cl (stereo not drawn) | > 150 µM (inactive) |
| CCc1cc2c(=O)c(-c3cnn(-c4ccccc4)c3)c(C)oc2cc1OCC(=O)Nc1cccc(C)c1 | > 100 µM (inactive) |
| Cc1cccc(CS(=O)(=O)c2ncc(Cl)c(C(=O)Nc3nnc(C(C)C)s3)n2)c1 | > 46 µM (inactive) |
| Cc1c(CCOC(=O)c2ccc(N3CCOCC3)c([N+](=O)[O-])c2)sc[n+]1CC#N | 16.7 µM |
| Cn1c(=NC(=O)CCl)sc2ccccc21 | 3.22 µM |
| C/C1=C/C(=O)O[C@@H]2C[C@@H](CC[C@H](C)/C=C\CC1)O[C@@](O)(C1CSC(=O)N1)C2 (stereo partly drawn) | 0.695 µM |
| Cc1ccc(CS(=O)(=O)c2ncc(Cl)c(C(=O)Nc3nnc(C(C)C)s3)n2)cc1 | > 46 µM (inactive) |
| COc1cccc(C(=O)C(C#N)=C(SC)SC)c1 | 2.71 µM |
| CCOC(=O)CSC1=N/C(=C/c2ccc(-n3cncn3)cc2)C(=O)N1C(C)=O | 9.07 µM |
| CC(=O)OC(C)(C)/C=C/C(=O)[C@](C)(O)C1[C@H](O)C[C@@]2(C)C3CC=C4C(C[C@H](O)C(=O)C4(C)C)[C@]3(C)C(=O)C[C@]12C (stereo partly drawn) | > 150 µM (inactive) |
| Cc1c(C=O)c(C=O)c(C)n1Cc1ccccc1 | 6.11 µM |
| CCc1nnc(NC(=O)c2nc(S(=O)(=O)Cc3ccccc3)ncc2Cl)s1 | > 68 µM (inactive) |
| O=C(Oc1cccc(/C=N/Nc2nc(Nc3ccccc3)nc(N3CCOCC3)n2)c1)c1ccco1 | 17.6 µM |
